What was measured:
Assay type in all cases: functional, cell-based
HepG2 = assay: Antiproliferative activity against human HepG2 cells after 24 hrs by MTT assay; details: HepG2, 24 h
In short: (§1)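 MTT proliferation assay on HUVECs and on HepG2, A375, U251, B16 and HCT116 cells. Results reported as IC50.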

A-375 = assay: Antiproliferative activity against human A375 cells after 24 hrs by MTT assay; details: A-375, 24 h; in short: as §1
U-251 = assay: Antiproliferative activity against human U251 cells after 24 hrs by MTT assay; details: U-251, 24 h; in short: as §1
B16 = assay: Antiproliferative activity against mouse B16 cells after 24 hrs by MTT assay; details: B16, 24 h; in short: as §1
[1] = Antiproliferative activity against human HCT116 cells after 24 hrs by MTT assay; details: HCT-116, 24 h; in short: as §1
HUVEC = assay: Antiproliferative activity against HUVEC after 24 hrs by MTT assay; details: Homo sapiens; in short: as §1

IC50 (HepG2)	IC50 (A-375)	IC50 (U-251)	IC50 (B16)	SMILES	IC50 [1]	IC50 (HUVEC)
> 10 µM	> 10 µM	> 10 µM	> 10 µM	COc1cc(OC)cc(-c2coc3c4c(ccc3c2=O)OC(C)(C)C=C4)c1	> 10 µM	> 10 µM
> 10 µM	> 10 µM	> 10 µM	> 10 µM	COc1ccc(OC)c(-c2coc3c4c(ccc3c2=O)OC(C)(C)C=C4)c1	> 10 µM	> 10 µM
4.23 µM	1.55 µM	6.18 µM	7 µM	COc1cc(OC)c(-c2coc3cc(OCc4ccc(C#N)cc4)ccc3c2=O)cc1OC	4.22 µM	–
0.94 µM	1.02 µM	0.47 µM	2.4 µM	COc1cc(OC)c(-c2coc3cc(OCc4ccc(Cl)cc4)ccc3c2=O)cc1OC	4.45 µM	4.4 µM
> 10 µM	> 10 µM	> 10 µM	> 10 µM	CC1(C)C=Cc2c(ccc3c(=O)c(-c4ccc(C=O)cc4)coc23)O1	> 10 µM	> 10 µM
3.45 µM	4.75 µM	5.9 µM	5.1 µM	C=CCOc1ccc2c(=O)c(-c3cc(OC)c(OC)cc3OC)coc2c1	6.6 µM	> 10 µM
2.04 µM	2.64 µM	9.4 µM	5.2 µM	COc1ccc2c(=O)c(-c3cc(OC)c(OC)cc3OC)coc2c1	9.17 µM	> 10 µM
> 10 µM	> 10 µM	> 10 µM	> 10 µM	COc1cccc(-c2coc3c4c(ccc3c2=O)OC(C)(C)C=C4)c1F	> 10 µM	> 10 µM
1 µM	1.72 µM	3.2 µM	1.12 µM	COc1cc(OC)c(-c2coc3cc(OCc4ccc(F)cc4)ccc3c2=O)cc1OC	0.95 µM	> 10 µM
> 10 µM	> 10 µM	> 10 µM	> 10 µM	CC1(C)C=Cc2c(ccc3c(=O)c(-c4ccc(Cl)c(C(F)(F)F)c4)coc23)O1	> 10 µM	> 10 µM
> 10 µM	> 10 µM	> 10 µM	> 10 µM	COc1ccc(-c2coc3c4c(ccc3c2=O)OC(C)(C)C=C4)cc1	> 10 µM	> 10 µM
1.28 µM	2.1 µM	2.89 µM	1.61 µM	COc1cc(OC)c(-c2coc3cc(OCc4ccccc4F)ccc3c2=O)cc1OC	2.9 µM	4.3 µM
> 10 µM	> 10 µM	> 10 µM	> 10 µM	CCOc1ccccc1-c1coc2c3c(ccc2c1=O)OC(C)(C)C=C3	> 10 µM	> 10 µM
> 10 µM	> 10 µM	> 10 µM	> 10 µM	COc1cc(-c2coc3c4c(ccc3c2=O)OC(C)(C)C=C4)cc(OC)c1OC	> 10 µM	> 10 µM
1.23 µM	1.3 µM	3.51 µM	2.44 µM	COc1cc(OC)c(-c2coc3cc(OCc4cccc(F)c4)ccc3c2=O)cc1OC	4.92 µM	5.3 µM
> 10 µM	> 10 µM	> 10 µM	> 10 µM	COc1ccccc1-c1coc2c3c(ccc2c1=O)OC(C)(C)C=C3	> 10 µM	> 10 µM
> 10 µM	> 10 µM	> 10 µM	> 10 µM	CC1(C)C=Cc2c(ccc3c(=O)c(-c4cccc(C(F)(F)F)c4)coc23)O1	> 10 µM	> 10 µM
1.86 µM	1.36 µM	2 µM	2.15 µM	COc1cc(OC)c(-c2coc3cc(OCc4ccccc4C)ccc3c2=O)cc1OC	2.9 µM	4.83 µM
> 10 µM	> 10 µM	> 10 µM	> 10 µM	COc1cccc(-c2coc3c4c(ccc3c2=O)OC(C)(C)C=C4)c1	> 10 µM	> 10 µM
> 10 µM	> 10 µM	> 10 µM	> 10 µM	COc1cc(OC)c(-c2coc3cc(OC(=O)Cc4cccc(C(F)(F)F)c4)ccc3c2=O)cc1OC	> 10 µM	> 10 µM
> 10 µM	> 10 µM	> 10 µM	> 10 µM	CC1(C)C=Cc2c(ccc3c(=O)c(-c4cccc(C=O)c4)coc23)O1	> 10 µM	> 10 µM
> 10 µM	> 10 µM	> 10 µM	> 10 µM	COc1ccc(-c2coc3c4c(ccc3c2=O)OC(C)(C)C=C4)c(OC)c1OC	> 10 µM	> 10 µM

IC50 (HepG2)	IC50 (A-375)	IC50 (U-251)	IC50 (B16)	SMILES	IC50 [1]	IC50 (HUVEC)
> 10 µM	> 10 µM	> 10 µM	> 10 µM	COc1cccc(C(=O)Oc2ccc3c(=O)c(-c4cc(OC)c(OC)cc4OC)coc3c2)c1	> 10 µM	> 10 µM
> 10 µM	0.99 µM	0.98 µM	2.14 µM	COc1cc(OC)c(-c2coc3cc(OCc4ccccc4C#N)ccc3c2=O)cc1OC	> 10 µM	> 10 µM
6.55 µM	> 10 µM	> 10 µM	8.55 µM	COc1cc(OC)c(-c2coc3cc(OCc4ccccc4C(F)(F)F)ccc3c2=O)cc1OC	4.76 µM	> 10 µM
1.69 µM	2.02 µM	> 10 µM	4.18 µM	COc1cc(OC)c(-c2coc3cc(OCc4ccccc4Cl)ccc3c2=O)cc1OC	2.45 µM	> 10 µM
> 10 µM	8.9 µM	2.5 µM	3.55 µM	CC1(C)C=Cc2c(ccc3c(=O)c(-c4ccc(C(F)(F)F)cc4Cl)coc23)O1	3.8 µM	> 10 µM
1.32 µM	1.64 µM	6.75 µM	2.33 µM	COc1cc(OC)c(-c2coc3cc(OCc4ccccc4)ccc3c2=O)cc1OC	2.28 µM	9.75 µM
> 10 µM	> 10 µM	> 10 µM	> 10 µM	CC1(C)C=Cc2c(ccc3c(=O)c(-c4ccc5c(c4)OCO5)coc23)O1	> 10 µM	> 10 µM
> 10 µM	> 10 µM	> 10 µM	> 10 µM	COc1cc(OC)c(-c2coc3cc(OCCN4CCOCC4)ccc3c2=O)cc1OC	> 10 µM	> 10 µM
> 10 µM	> 10 µM	> 10 µM	> 10 µM	CCOc1ccc(-c2coc3c4c(ccc3c2=O)OC(C)(C)C=C4)cc1	> 10 µM	> 10 µM
> 10 µM	> 10 µM	> 10 µM	> 10 µM	CC(=O)c1ccc(-c2coc3c4c(ccc3c2=O)OC(C)(C)C=C4)cc1	> 10 µM	> 10 µM
> 10 µM	> 10 µM	> 10 µM	> 10 µM	CC1(C)C=Cc2c(ccc3c(=O)c(-c4ccc(O)cc4)coc23)O1	> 10 µM	> 10 µM
0.75 µM	0.98 µM	> 10 µM	2.28 µM	COc1cc(OC)c(-c2coc3cc(OCc4cccc(Cl)c4)ccc3c2=O)cc1OC	1.33 µM	> 10 µM
> 10 µM	> 10 µM	> 10 µM	> 10 µM	CC1(C)C=Cc2c(ccc3c(=O)c(-c4ccc5c(c4)OCCO5)coc23)O1	> 10 µM	> 10 µM
> 10 µM	> 10 µM	> 10 µM	> 10 µM	COc1ccc(-c2coc3c4c(ccc3c2=O)OC(C)(C)C=C4)c(OC)c1	> 10 µM	> 10 µM
2.18 µM	2.85 µM	> 10 µM	8.9 µM	COc1cc(OC)c(-c2coc3cc(OCc4ccccc4Br)ccc3c2=O)cc1OC	4.55 µM	> 10 µM
1.05 µM	1 µM	–	1.18 µM	COc1cc(OC)c(-c2coc3cc(OCc4ccc(Br)cc4)ccc3c2=O)cc1OC	1.98 µM	> 10 µM
4.95 µM	3.68 µM	6.45 µM	4.5 µM	C#CCOc1ccc2c(=O)c(-c3cc(OC)c(OC)cc3OC)coc2c1	8.05 µM	> 10 µM
2.5 µM	> 10 µM	9.4 µM	> 10 µM	COc1cc(OC)c(-c2coc3cc(OCc4ccc([N+](=O)[O-])cc4)ccc3c2=O)cc1OC	> 10 µM	> 10 µM
0.89 µM	2.28 µM	3.75 µM	5.4 µM	COc1cc(OC)c(-c2coc3cc(OCc4ccc(C(F)(F)F)cc4)ccc3c2=O)cc1OC	2.44 µM	> 10 µM
0.61 µM	1.14 µM	> 10 µM	> 10 µM	COc1cc(OC)c(-c2coc3cc(OCc4cccc(C(F)(F)F)c4)ccc3c2=O)cc1OC	3.4 µM	> 10 µM
> 10 µM	> 10 µM	> 10 µM	> 10 µM	CC1(C)C=Cc2c(ccc3c(=O)c(-c4ccc(C#N)cc4)coc23)O1	> 10 µM	> 10 µM
0.87 µM	1.12 µM	> 10 µM	4.4 µM	COc1cc(OC)c(-c2coc3cc(OCc4cccc(Br)c4)ccc3c2=O)cc1OC	1.2 µM	> 10 µM

Source: ChEMBL document CHEMBL3352483, “Synthesis, structure-activity relationships and biological evaluation of barbigerone analogues as anti-proliferative and anti-angiogenesis agents” (Bioorg Med Chem Lett, 2014)
